# Experimental data taken from ChEMBL document CHEMBL4613292, “5,6-Dihydroxypyrimidine Scaffold to Target HIV-1 Nucleocapsid Protein” (ACS Med Chem Lett, 2020).
# Test system: not listed separately
# Assay: (§1) Inhibition of HIV1 Nucleocapsid protein (11 to 55 residues) assessed as reduction in NC-induced cTAR DNA destabilization by measuring intrinsic fluorescence using Alexa488-5'-cTAR-3'-Dabcyl oligonucleotide as substrate at 20 degree C incubated for 15 mins by fluorescence assay
# Design: species or system Human immunodeficiency virus 1
# Settings: not given; call rule not given here
# Outline: (§2)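 Fluorescence NC-inhibition assay following destabilisation of cTAR DNA, the complement of the HIV-1 transactivation response element, dual-labelled with Alexa488 dye and Dabcyl quencher. NC protein at 1 μM, so the lowest measurable IC50 is 0.5 μM.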
row,Compound,IC50
1,CCNC(=O)c1nc(-c2ccccn2)nc(O)c1O,Not Active
2,O=C(NCC1CCCCC1)c1nc(-c2ccncc2)nc(O)c1O,Not Active
3,CN(CC1CCCCC1)C(=O)c1nc(-c2ccccn2)nc(O)c1O,Not Active
4,O=C(NCC1CCCCC1)c1nc(CCc2ccccc2)nc(O)c1O,Not Active

# Same assay, conditions: read-out: IC50
row,Compound,IC50 [µM]
1,O=C(NC1CCCCC1)c1nc(-c2ccccn2)nc(O)c1O,300
2,CC(Cc1nc(-c2ccc(O)c(O)c2)cs1)n1cc(Cl)cn1 (centres undefined),110
3,Cc1cccc(-c2nc(O)c(O)c(C(=O)N[C@H](C)C3CCCCC3)n2)n1,20
4,C[C@@H](NC(=O)c1nc(-c2ccc(C(F)(F)F)cn2)nc(O)c1O)C1CCCCC1,23
5,CC(Cc1ccc(O)c(O)c1)C(C)Cc1ccc(O)c(O)c1 (centres undefined) [NORDIHYDROGUAIARETIC ACID],26
6,Cc1cccnc1-c1nc(O)c(O)c(C(=O)N[C@H](C)C2CCCCC2)n1,21
7,Cc1ccnc(-c2nc(O)c(O)c(C(=O)N[C@@H](C)C3CCCCC3)n2)c1,41

# Test system: Human immunodeficiency virus 1
# Assay: as §1
# Settings: not given
# Outline: as §2
Compound,IC40 [µM],IC35 [µM]
Cc1ccc(-c2nc(O)c(O)c(C(=O)N[C@H](C)C3CCCCC3)n2)nc1,20,–
C[C@@H](NC(=O)c1nc(-c2ncccc2C(F)(F)F)nc(O)c1O)C1CCCCC1,–,20
C[C@@H](NC(=O)c1nc(-c2cccc(C(F)(F)F)n2)nc(O)c1O)C1CCCCC1,–,20
